Source: PubChem
PfM18AAP inh-1 – PfM18AAP inhibitors, malaria aminopeptidase, primary screen, biochemical, QFRET, recombinant enzyme. inhibition, % at 7.35 µM. H-Glu-NHMec fluorogenic cleavage. 1.2% of 290,000 active. M18 aspartyl aminopeptidase (Plasmodium falciparum 3D7);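 active = inhibition above the campaign mean inhibition over all tested compounds plus 3 SD, cut at about 28% in these data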;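 also: 0% = plate median of test compound wells and 100% = 2 mM ZnCl2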
HGIII-sPLA2 inh – human group III sPLA2 inhibitors, primary screen, biochemical, QFRET, BODIPY PC-A2 liposome substrate; QFRET BODIPY PC-A2 liposome hydrolysis, fluorescence; inhibition, % at 12.2 µM; 0.56% of 370,000 active;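 active = inhibition above mean plus 3 SD of compounds lying within the high and low control bounds, cut at about 19% in these data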;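 also: 0% = median of test compound wells and 100% = no enzyme DMSO wells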
IMP-1 inhibitor – IMP-1 metallo-beta-lactamase inhibitors, primary screen, biochemical, epi-absorbance readout, Pseudomonas aeruginosa enzyme | inhibition, % at 5.6 µM | 0.45% of 290,000 active | purified IMP-1, nitrocefin hydrolysis, epi-absorbance fluorescence | AID 1556, 2009;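 active = inhibition above the mean plus 3 SD of all compounds in the same screening run, cut at about 4.5% in these data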;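 also: 0% = IMP-1 with DMSO and 100% = DMSO wells lacking enzyme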
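System: purified IMP-1; amount: IMP-1 0.2 nM before substrate addition; compound: single dose, 5.6 µM; times: 25 °C, 15 min preincubation, 25 min reaction; signal: Epi-absorbance via hydrolysed-nitrocefin quenching of white-plate fluorescence, 480/530 nm, EDTA stop; benchmarks: DMSO with and without IMP-1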
VIM-2 inhibitor – VIM-2 metallo-beta-lactamase inhibitors, primary screen, biochemical, epi-absorbance readout, Pseudomonas aeruginosa enzyme. purified VIM-2, nitrocefin hydrolysis, epi-absorbance fluorescence. inhibition, % at 5.6 µM. 0.89% of 290,000 active;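 active = inhibition above the mean of all tested compounds plus 3 SD, cutoff set per screening run, cut at about 7.5% in these data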;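 also: red hydrolysis product quenches plate fluorescence so inhibitors raise well fluorescence; 0% = enzyme with DMSO and 100% = DMSO without enzyme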
PfM18AAP inh-2 – PfM18AAP inhibitors, malaria aminopeptidase, confirmation, biochemical, QFRET, recombinant enzyme, triplicate; shares compounds with PfM18AAP inh-1; H-Glu-NHMec fluorogenic cleavage; inhibition, % at 7.35 µM; 28% of 2,400 active; AID 2170, 2009;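 active = mean inhibition over replicate wells above the hit cutoff set for the earlier primary screen, cut at about 29% in these data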;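 also: 0% = median of test compound wells and 100% = 2 mM ZnCl2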
CTSL1 counter – cathepsin L1 inhibitors, retest, confirmation, counter-screen for PFM18AAP inhibitor project, biochemical, QFRET, triplicate; shares compounds with PfM18AAP inh-1; purified cathepsin L1, Z-Leu-Arg-MCA fluorescence; inhibition, % at 5.96 µM; 2,400 tested, under 10 active;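 active = average inhibition across replicates above the hit cutoff set in the earlier primary screen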;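 also: 0% = median of test compound wells and 100% = Z-Phe-Ala-diazomethylketone 1 µM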
Target sequence (P07711 whole entry, looked up): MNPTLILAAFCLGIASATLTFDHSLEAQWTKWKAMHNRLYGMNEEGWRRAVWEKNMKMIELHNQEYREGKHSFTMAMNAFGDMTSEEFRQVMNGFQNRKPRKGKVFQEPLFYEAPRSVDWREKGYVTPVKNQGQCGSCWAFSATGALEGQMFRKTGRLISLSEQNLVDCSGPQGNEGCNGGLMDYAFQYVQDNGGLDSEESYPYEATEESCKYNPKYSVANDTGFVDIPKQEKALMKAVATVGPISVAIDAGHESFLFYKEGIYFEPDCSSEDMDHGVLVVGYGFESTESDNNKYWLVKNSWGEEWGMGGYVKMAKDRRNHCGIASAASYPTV
Active calls of the source: *; x = no result shown. This is a sample that favours compounds with a hit; in the whole collection about 2.4% have one here.

SMILES | PfM18AAP inh-1 | HGIII-sPLA2 inh | IMP-1 inhibitor | VIM-2 inhibitor | PfM18AAP inh-2 | CTSL1 counter
Cc1cccc(NNC(=S)Nc2ccccc2)c1 | x | 15 | x | x | x | x
Cc1nn(-c2ccc(F)cc2)c(Cl)c1/C=C(/CC(=O)O)c1nc2ccccc2s1 | x | -14 | x | x | x | x
C#CCNC(=O)c1csc([C@@H]2O[C@H](CO)[C@@H](O)[C@H]2O)n1 | x | -7 | x | x | x | x
CCCCCCCN1CCN=C1Nc1ccccc1 | x | 6 | x | x | x | x
C=CCN1[C@@H](C)COc2cc(N3CCSCC3)ccc2S1(=O)=O | x | 5 | x | x | x | x
COCCCNC(=S)NNC(=S)Nc1ccc(F)cc1F | 32* | -1 | -1 | -5 | -19 | 3
CC(=O)N1CCc2cc(S(=O)(=O)NCCC(=O)N(C)Cc3ccccc3F)ccc21 | x | 6 | x | x | x | x
Cc1ccc(N2C(=O)c3ccccc3C2C(=O)c2cc(C)ccc2O)cc1 (centres undefined) | 55* | -10 | 1 | 1 | 24 | 2
O=C(c1ccc(Cl)cc1Cl)C1(n2cncn2)Oc2ccccc2C1O (centres undefined) | 36* | -13 | -2 | -4 | 4 | -4
COP(=O)(CC(=O)OC(C)(C)C)C(CC(C)C)NC(=O)OCc1ccccc1 (centres undefined) | x | 3 | x | x | x | x
CN(C)NC1=CC(=[N+]2CCCC2)CC(C)(C)C1 | 1 | 7 | 1 | -1 | x | x
CCn1c(-c2ccc3[nH]c(C)c(C)c3c2)n[nH]c1=S | 14 | 13 | -1 | 3 | x | x
C/C(=N/NS(=O)(=O)c1cccc([N+](=O)[O-])c1)c1ccncc1 | 44* | 8 | -2 | 0 | 4 | -4
Cc1onc(-c2ccccc2)c1C(=O)N[C@@H]1C(=O)N2C1SC(C)(C)[C@@H]2C(=O)O (some centres undefined) | x | 1 | x | x | x | x
COc1ccc(C(=O)NNC2=CC(=O)CC(C)(C)C2)cc1 | 47* | 14 | -3 | -3 | 27 | -1
Cc1oc2c(O)c(O)ccc2c(=O)c1-c1ccccc1 | x | 5 | x | x | x | x
COc1ccc(NC(=S)NNC(=S)Nc2cccc(C(F)(F)F)c2)cc1 | 42* | 9 | -3 | -4 | -19 | 0
CCc1ccc(NC(=S)Nn2cnnc2)cc1 | 76* | 3 | -3 | 0 | 64* | 1
CC(C)(C)S(=O)(=O)N1C[C@H]2CC/C=C\C/C(c3ccccc3)=C\2[C@@H]1CCO | x | 0 | x | x | x | x
Cc1nc(SCc2ccc(O)c([N+](=O)[O-])c2)c([N+](=O)[O-])[nH]1 | 47* | 2 | -4 | -4 | -3 | 3
COc1ccc(NC(=O)COC(=O)c2c(C)noc2C)cc1Cl | x | -1 | x | x | x | x
O=C(Nc1ccc(Cl)cc1)OC1CCC12CCC(c1ccccc1)CC2 (centres undefined) | x | -5 | x | x | x | x
CCc1ccccc1Nc1ccc(C(=O)O)cc1N | 3 | -23 | -2 | -3 | x | x
NC(=S)NNC(=S)Nc1ccccc1 | 42* | 2 | -4 | -5 | 2 | -2
CC(=O)Nc1ccc(NCC(=O)c2ccccc2)cc1 | 34* | -1 | -2 | -1 | -35 | 0
SMILES | PfM18AAP inh-1 | HGIII-sPLA2 inh | IMP-1 inhibitor | VIM-2 inhibitor | PfM18AAP inh-2 | CTSL1 counter
Nc1nc(-c2cccnc2)nn1C(=O)c1ccccc1Cl | -4 | 6 | -1 | -1 | x | x
CN(/N=C\c1ccc(O)c(O)c1)c1nc(-c2ccccc2)cc(-c2ccccc2)n1 | 50* | 6 | -1 | -4 | 24 | -3
CC(C)(C)C1CCc2c(sc(NC(=O)CSc3ncn[nH]3)c2C#N)C1 (centres undefined) | 34* | -7 | -1 | -4 | -17 | 1
CC(C)C(C(=O)Nc1ncn[nH]1)N1C(=O)c2ccccc2C1=O (centres undefined) | 40* | 5 | -1 | -1 | 56* | 5
COc1ccc(-c2cc(C(=O)OCC(=O)c3c(N)n(C)c(=O)n(C)c3=O)c3ccccc3n2)cc1 | -3 | -1 | -2 | -2 | x | x
CC1(C(=O)NCc2ccccc2)Cc2c(-c3ccc4c(c3)OCO4)ccnc2O1 (centres undefined) | x | -2 | x | x | x | x
CC(=O)c1sc2nsc(SCCN3CCOCC3)c2c1N | 60* | 11 | -2 | 0 | 10 | 0
O=C(NC(=S)Nn1cnnc1)c1ccc(F)cc1Cl | 78* | -5 | 1 | -2 | 55* | -3
O=C(N/N=C/c1coc2ccccc2c1=O)c1cc(O)cc(O)c1 | 39* | -7 | -1 | 0 | 3 | 3
Cc1cccc(C)c1NC(=O)CSCC(=O)c1ccc(O)c(O)c1 | 48* | -12 | 0 | 1 | -1 | 5
NC(=O)Cc1c[nH]c2cccc(O)c12 | 47* | -2 | -1 | 1 | 12 | -5
C=CCN=c1scc(C)n1/N=C/c1ccc(O)c(O)c1 | 57* | 3 | -3 | 1 | 40* | 9
CCOC(=O)c1ccc(NC(=O)c2sc3nc(N4CCOCC4)c4c(c3c2N)CCCC4)cc1 | 42* | -4 | 0 | -1 | -17 | -2
O=C(NCCc1c[nH]c2ccccc12)OCc1cn(Cc2cccc(F)c2F)nn1 | x | -64 | x | x | x | x
O=C(NNc1nc2cc3c(cc2s1)OCCO3)c1ccccc1 | 54* | 15 | -2 | -5 | 27 | 0
CCc1nnc(NC(=O)CSc2nnc(CNC(=O)c3cc(OC)c(OC)c(OC)c3)o2)s1 | 41* | -3 | -4 | -6 | -46 | -1
NC(=O)c1ccc(N2CCN(c3ccc(O)cc3)CC2)c([N+](=O)[O-])c1 | 50* | -2 | -2 | 7 | 6 | 2
O=C(O)c1cccc(CN2C(=O)c3ccccc3C2=O)c1 | -9 | -1 | -3 | 0 | x | x
Oc1ccc(N2CCN(c3nnnn3-c3ccccc3)CC2)cc1 | 32* | -1 | -1 | 1 | -3 | 1
Cc1ccc(-c2nnn(CC(=O)N(CC(=O)NC3CCCC3)c3cnc4ccccc4c3)n2)o1 | 44* | -9 | -2 | 1 | -36 | 4
O=c1c2ccccc2sn1-c1ccc(S(=O)(=O)N2CCCC2)cc1 | 33* | -4 | -1 | -7 | -23 | -4
COc1ccc(-c2cc(C#N)nc(NN)n2)cc1 | 36* | 7 | -3 | -1 | 36* | 6
O=C(CSc1ncccn1)Nc1ncc(C(F)(F)F)cc1Cl | 13 | 0 | -3 | -1 | x | x
Cc1oc(-c2ccc3c(c2)OCCO3)cc1C(=O)NC(CCC(=O)O)C(=O)O (centres undefined) | 38* | -3 | -4 | -2 | -12 | 8
O=C(CSc1ccc2ccccc2c1)NCCc1ccc(O)c(O)c1 | 57* | 8 | -3 | -2 | 41* | 4
CCCOc1ccc(C2C(C(=O)/C=C/c3ccco3)=C(O)C(=O)N2CCN2CCOCC2)cc1OC (centres undefined) | 33* | -9 | -2 | -2 | -38 | 1
Cc1ccc(-c2nnc(N3CCN(C(=O)CSc4ncn[nH]4)CC3)c3ccccc23)cc1 | 42* | -31 | 1 | 0 | -1 | 0
O=S(=O)(c1ccc(Cl)s1)N1CCC(c2cn3ccccc3n2)CC1 | x | -11 | x | x | x | x
Cc1cnc(C(=O)OCC(=O)c2ccc(F)cc2)cn1 | -3 | 7 | 1 | 1 | x | x
